Test results as given in ChEMBL document CHEMBL1152539, “Synthesis and evaluation of bioactive naphthoquinones from the Brazilian medicinal plant, Tabebuia avellanedae” (Bioorg Med Chem, 2009).
Values after ≈ are worked out from the molar mass of the structure shown.

Columns and labels:
[1] = tested on: A549; test: Antiproliferative activity against human A549 cells after 72 hrs by trypan blue exclusion assay; type: functional, cell-based; settings: A549, 72 h
How it was run: (§1)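 Cells were kept in DMEM with 10% fetal serum and exposed to four concentrations of compound for 72 h at 37 °C in humidified 5% CO₂. They were then stained with 0.25% trypan blue for 20 min, and viable cells were counted by light microscopy. IC₅₀ was derived from separate experiments run in triplicate.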

[2] = tested on: MCF7; test: Antiproliferative activity against human MCF7 cells after 72 hrs by trypan blue exclusion assay; type: functional, cell-based; settings: MCF7, 72 h; how it was run: as §1
[3] = Antiproliferative activity against human skin fibroblast after 72 hrs by trypan blue exclusion assay; type: cell-based; how it was run: as §1
[4] = tested on: Hepatocyte; test: Antiproliferative activity against human hepatocytes after 72 hrs by trypan blue exclusion assay; type: cell-based; how it was run: as §1
[5] = Antiproliferative activity against human Hs888Lu cells after 72 hrs by trypan blue exclusion assay; type: cell-based; how it was run: as §1
[6] = Antiproliferative activity against human SVCT-M12 cells after 72 hrs by trypan blue exclusion assay; type: cell-based; settings: SVCT-M12, 72 h; how it was run: as §1
[7] = tested on: Raji; test: Inhibition of 12-O-tetradecanoylphorbol-13-acetate-induced EBV-early antigen activation in human Raji cells assessed as EA induction at 1000 molar ratio after 48 hrs by immunofluorescence technique relative to 12-O-tetradecanoylphorbol-13-acetate; type: cell-based; settings: human gammaherpesvirus 4
How it was run: (§2)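 Raji cells were incubated for 48 h at 37 °C in medium with n-butyric acid (4 mM), TPA (32 pmol) and graded amounts of test compound. Smears were stained for EBV-EA by indirect immunofluorescence, and positive cells were counted among at least 500 cells. Assays were run in triplicate. Activity was expressed relative to the n-butyric acid plus TPA control, set as 100%.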

[8] = tested on: Raji; test: Inhibition of 12-O-tetradecanoylphorbol-13-acetate-induced EBV-early antigen activation in human Raji cells assessed as EA induction at 500 molar ratio after 48 hrs by immunofluorescence technique relative to 12-O-tetradecanoylphorbol-13-acetate; type: cell-based; set-up: scale not given: the % may be the effect or the level left; settings: human gammaherpesvirus 4; how it was run: as §2
[9] = tested on: Raji; test: Inhibition of 12-O-tetradecanoylphorbol-13-acetate-induced EBV-early antigen activation in human Raji cells assessed as EA induction at 100 molar ratio after 48 hrs by immunofluorescence technique relative to 12-O-tetradecanoylphorbol-13-acetate; type: cell-based; set-up: scale not given: the % may be the effect or the level left; settings: human gammaherpesvirus 4; how it was run: as §2
[10] = tested on: Raji; test: Inhibition of 12-O-tetradecanoylphorbol-13-acetate-induced EBV-early antigen activation in human Raji cells assessed as EA induction at 10 molar ratio after 48 hrs by immunofluorescence technique relative to 12-O-tetradecanoylphorbol-13-acetate; type: cell-based; set-up: scale not given: the % may be the effect or the level left; settings: human gammaherpesvirus 4; how it was run: as §2
[11] = Inhibition of 12-O-tetradecanoylphorbol-13-acetate-induced EBV-early antigen activation in human Raji cells after 48 hrs by immunofluorescence technique; type: cell-based, human gammaherpesvirus 4; how it was run: as §2
[12] = Cytotoxicity against human Raji cells assessed as cell viability at 1000 molar ratio after 48 hrs by trypan blue staining; type: cell-based; settings: read-out: Activity
How it was run: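 Raji cells were exposed for 48 h at 37 °C to n-butyric acid (4 mM), TPA (32 pmol) and test compound, as in the EBV-EA induction setup. Viability of the treated cells was then measured by trypan blue staining.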

[13] = Anticancer activity against DMBA/TPA-induced skin cancer in mouse assessed as incidence of papilloma at 85 nmol administered before TPA challenge measured after 10 weeks; type: functional
How it was run: (§3)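 Mouse two-stage skin model: DMBA 390 nmol in 0.1 mL acetone applied topically by pipet. One week later, the same skin site was painted with test compound (85 nmol in acetone) or acetone alone, 60 min before TPA (1.7 nmol). Tumor response was scored as the average number of papillomas per mouse and the percentage of mice bearing papillomas.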

[14] = Anticancer activity against DMBA/TPA-induced skin cancer in mouse assessed as incidence of papilloma at 85 nmol administered before TPA challenge measured after 15 weeks; type: functional; how it was run: as §3
[15] = Anticancer activity against DMBA/TPA-induced skin cancer in mouse assessed as incidence of papilloma at 85 nmol administered before TPA challenge measured after 20 weeks; type: functional; how it was run: as §3
[16] = Anticancer activity against DMBA/TPA-induced skin cancer in mouse assessed as number of papillomas per mouse at 85 nmol administered before TPA challenge measured after 20 weeks; type: functional; how it was run: as §3
[17] = tested on: Bacillus subtilis; test: Antimicrobial activity against Bacillus subtilis NBRC3134 after 24 hrs by broth dilution method; type: functional; settings: NBRC3134, 24 h
How it was run: (§4)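 Modified NCCLS broth dilution. A 50 µL aliquot of bacterial cells (10⁶/mL in 0.85% NaCl) was added to 1 mL Mueller-Hinton broth containing compound over a 0.1–100 range.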

[18] = tested on: Staphylococcus aureus; test: Antimicrobial activity against Staphylococcus aureus NBRC13276 after 24 hrs by broth dilution method; type: functional; settings: NBRC13276, 24 h; how it was run: as §4
[19] = tested on: Bacillus mycoides; test: Antimicrobial activity against Bacillus mycoides ATCC 11778 after 24 hrs by broth dilution method; type: functional; settings: ATCC 11778, 24 h; how it was run: as §4
[20] = tested on: Escherichia coli; test: Antimicrobial activity against Escherichia coli ATCC 11775 after 24 hrs by broth dilution method; type: functional; settings: ATCC 11775, 24 h; how it was run: as §4
[21] = tested on: Pseudomonas aeruginosa; test: Antimicrobial activity against Pseudomonas aeruginosa NBRC13275 after 24 hrs by broth dilution method; type: functional; settings: NBRC13275, 24 h; how it was run: as §4
[22] = tested on: Salmonella enteritidis; test: Antimicrobial activity against Salmonella enteritidis OPS10 after 24 hrs by broth dilution method; type: functional, Salmonella enterica subsp. enterica serovar Enteritidis; settings: Salmonella enterica, OPS10, 24 h; how it was run: as §4
[23] = tested on: Naganishia albida; test: Antimicrobial activity against Cryptococcus albidus NBRC0378 after 24 hrs by broth dilution method; type: functional; settings: NBRC0378, 24 h
[24] = tested on: Aspergillus fumigatus; test: Antimicrobial activity against Aspergillus fumigatus NBRC4400 after 24 hrs by broth dilution method; type: functional; settings: NBRC4400, 24 h
[25] = tested on: Paecilomyces variotii; test: Antimicrobial activity against Paecilomyces variotii NBRC4855 after 24 hrs by broth dilution method; type: functional; settings: NBRC4855, 24 h
[26] = tested on: Candida albicans; test: Antimicrobial activity against Candida albicans NBRC1060 after 3-5 days by broth dilution method; settings: NBRC1060, 3-5 days
[27] = tested on: Penicillium expansum; test: Antimicrobial activity against Penicillium expansum NBRC8800 after 3-5 days by broth dilution method; settings: NBRC8800, 3-5 days
[28] = tested on: Saccharomyces cerevisiae; test: Antimicrobial activity against Saccharomyces cerevisiae NBRC10114 after 3-5 days by broth dilution method; settings: NBRC10114, 3-5 days
[29] = tested on: PC-3; test: Antiproliferative activity against human PC3 cells after 72 hrs by trypan blue exclusion assay; type: functional, cell-based; settings: PC-3, 72 h; how it was run: as §1
[30] = tested on: Naganishia albida; test: Antimicrobial activity against Cryptococcus albidus NBRC0378 after 3-5 days by broth dilution method; settings: NBRC0378, 3-5 days
[31] = tested on: Saccharomyces cerevisiae; test: Antimicrobial activity against Saccharomyces cerevisiae NBRC10114 after 24 hrs by broth dilution method; type: functional; settings: NBRC10114, 24 h
[32] = tested on: Aspergillus fumigatus; test: Antimicrobial activity against Aspergillus fumigatus NBRC4400 after 3-5 days by broth dilution method; settings: NBRC4400, 3-5 days
[33] = tested on: Paecilomyces variotii; test: Antimicrobial activity against Paecilomyces variotii NBRC4855 after 3-5 days by broth dilution method; settings: NBRC4855, 3-5 days

| Compound | IC50 [1] | IC50 [2] | IC50 [11] | MIC [17] | MIC [18] | MIC [19] | MIC [20] | MIC [21] | MIC [22] | MIC [26] | MIC [27] | IC50 [29] | EC50 [5] | EC50 [6] | EA induction relative to TPA control [7] | Activity [8] | Activity [9] | Activity [10] | viability at 48 h, 1000 molar ratio [12] | MIC [24] | other results |
| --- | --- | --- | --- | --- | --- | --- | --- | --- | --- | --- | --- | --- | --- | --- | --- | --- | --- | --- | --- | --- | --- |
| C[C@@H]1[C@H](O)[C@@H](C)/C=C/C=C/C=C/C=C/C=C/C=C/C=C/[C@H](O[C@@H]2O[C@H](C)[C@@H](O)[C@H](N)[C@@H]2O)C[C@@H]2O[C@](O)(C[C@@H](O)C[C@@H](O)[C@H](O)CC[C@@H](O)C[C@@H](O)CC(=O)O[C@H]1C)C[C@H](O)[C@H]2C(=O)O [AMPHOTERICIN B] |  |  |  |  |  |  |  |  |  | 1.56 µg/mL (≈ 1.69 µM) | 1.56 µg/mL (≈ 1.69 µM) |  |  |  |  |  |  |  |  | 1.56 µg/mL (≈ 1.69 µM) | MIC [25]: 0.78 µg/mL (≈ 0.844 µM); MIC [30]: 1.56 µg/mL (≈ 1.69 µM); MIC [28]: 0.78 µg/mL (≈ 0.844 µM) |
| CC1(C)CCC2=C(O1)c1ccccc1C(=O)C2=O [LAPACHONE] | 4.21 µM | 9.96 µM | 210 mol ratio/32 pmol TPA |  |  |  |  |  |  |  |  | 1.13 µM |  |  | 4.7% | 21.7% | 50.4% | 73.1% | 50% |  |  |
| COc1cc(/C=C/C(=O)CC(=O)/C=C/c2ccc(O)c(OC)c2)ccc1O [CURCUMIN] |  |  | 345 mol ratio/32 pmol TPA |  |  |  |  |  |  |  |  |  |  |  | 8.9% | 40.3% | 74.5% | 95.8% |  |  |  |

More lines, main results first:

| IC50 [1] | IC50 [2] | IC50 [11] | MIC [17] | MIC [18] | MIC [19] | MIC [20] | MIC [21] | MIC [22] | MIC [26] | MIC [27] | IC50 [29] | Compound | EC50 [5] | EC50 [6] | EA induction relative to TPA control [7] | Activity [8] | Activity [9] | Activity [10] | viability at 48 h, 1000 molar ratio [12] | MIC [24] | other results |
| --- | --- | --- | --- | --- | --- | --- | --- | --- | --- | --- | --- | --- | --- | --- | --- | --- | --- | --- | --- | --- | --- |
| 0.78 µM | 0.51 µM | 33.2 mol ratio/32 pmol TPA | 0.78 µg/mL (≈ 3.02 µM) | 3.13 µg/mL (≈ 12.1 µM) | 0.78 µg/mL (≈ 3.02 µM) | > 100 µg/mL | > 100 µg/mL | > 100 µg/mL | 25 µg/mL (≈ 96.8 µM) | 25 µg/mL (≈ 96.8 µM) |  | C[C@H](O)c1cc2c(o1)C(=O)c1cccc(O)c1C2=O | 5.51 µM | 3.36 µM | 0% | 4.4% | 16.9% | 50% | 60% | 12.5 µg/mL (≈ 48.4 µM) | EC50 [3]: 11.1 µM; EC50 [4]: 11.1 µM; Activity [13]: 7%; Activity [14]: 47%; Activity [15]: 67%; Activity [16]: 3.9; MIC [23]: 1.56 µg/mL (≈ 6.04 µM); MIC [25]: 25 µg/mL (≈ 96.8 µM); MIC [28]: 3.13 µg/mL (≈ 12.1 µM) |
| 4.31 µM | 2.61 µM | 40.1 mol ratio/32 pmol TPA |  |  |  |  |  |  |  |  | 3 µM | CC(=O)c1cc2c(o1)C(=O)c1c(O)cccc1C2=O | 14.6 µM | 11.7 µM | 0% | 8.3% | 27.5% | 60.3% | 70% |  |  |
| 4.31 µM | 2.61 µM | 271 mol ratio/32 pmol TPA | 1.56 µg/mL (≈ 6.04 µM) | 6.25 µg/mL (≈ 24.2 µM) | 1.56 µg/mL (≈ 6.04 µM) | > 100 µg/mL | > 100 µg/mL | > 100 µg/mL | 25 µg/mL (≈ 96.8 µM) | 50 µg/mL (≈ 194 µM) | 1.57 µM | C[C@H](O)c1cc2c(o1)C(=O)c1c(O)cccc1C2=O | 14.6 µM | 14.6 µM | 7.4% | 26.5% | 58.2% | 80.5% | 60% |  | MIC [31]: 3.13 µg/mL (≈ 12.1 µM); MIC [30]: 1.56 µg/mL (≈ 6.04 µM); MIC [32]: 25 µg/mL (≈ 96.8 µM); MIC [33]: 50 µg/mL (≈ 194 µM) |
